Activity calls are given as the source filed them. No cut-off for these calls is given here.
Legend:
Rattus norvegicus [1] = experiment: Maximum lowering of blood glucose when 25 mg/kg of the drug administered orally was reported by rat glucose tolerance test; assay type: functional; details: route oral
Rattus norvegicus [2] = experiment: Minimum effective concentration by rat glucose tolerance test (po); assay type: functional; details: read-out: MED
Rattus norvegicus [3] = species: Rattus norvegicus; experiment: Compound was tested in vitro for inhibition of palmitate oxidation; assay type: functional; details: for minimal effective concentration: Rattus norvegicus, read-out: MEC
In short: (§1)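 In vitro assay in rat hemidiaphragm muscle, using [1-¹⁴C]palmitic acid as the labeled substrate. Read-out was inhibition of oxidation of the labeled palmitate.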

Rattus norvegicus [4] = species: Rattus norvegicus; experiment: In vitro inhibition of palmitate oxidation; assay type: functional; in short: as §1
Rattus norvegicus [5] = experiment: Maximum lowering of blood glucose when 100 mg/kg of the drug administered orally was reported by rat glucose tolerance test; Inactive; assay type: functional, organism-based; parameters: dose 100 mg/kg
Rattus norvegicus [6] = species: Rattus norvegicus; experiment: In vitro inhibition of palmitate oxidation; Inactive; assay type: functional; in short: as §1
Rattus norvegicus [7] = experiment: Minimum effective concentration by rat glucose tolerance test (po); Inactive; assay type: functional, organism-based
Rattus norvegicus [8] = species: Rattus norvegicus; experiment: Compound was tested in vitro for inhibition of palmitate oxidation; Inactive; assay type: functional; in short: as §1
Rattus norvegicus [9] = experiment: Maximum lowering of blood glucose when 100 mg/kg of the drug administered orally was reported by rat glucose tolerance test; assay type: functional; details: route oral
Rattus norvegicus [10] = experiment: Maximum lowering of blood glucose when 60 mg/kg of the drug administered orally was reported by rat glucose tolerance test; assay type: functional; details: route oral
Rattus norvegicus [11] = experiment: Maximum lowering of blood glucose when 50 mg/kg of the drug administered orally was reported by rat glucose tolerance test; assay type: functional; details: route oral
Rattus norvegicus [12] = experiment: Maximum lowering of blood glucose when 75 mg/kg of the drug administered orally was reported by rat glucose tolerance test; assay type: functional; details: route oral

| Compound | minimal effective dose (Rattus norvegicus [2]) | minimal effective concentration (Rattus norvegicus [3]) | IC50 (Rattus norvegicus [4]; Rattus norvegicus) | IC50 (Rattus norvegicus [6]) | MEC (Rattus norvegicus [8]) | Max lowering (Rattus norvegicus [9]) | also measured |
| --- | --- | --- | --- | --- | --- | --- | --- |
| CCCCCCCCCCCCCCC1(C(=O)OCC(O)CO)CO1 (configuration not stated) | 5 mg/kg | 10 µM | 16 µM |  |  |  | Max lowering (Rattus norvegicus [1]): 31% |
| CCCCCCCCCCC1(C(=O)OCC)OC1(C)C (configuration not stated) |  |  |  | Not Active | inactive |  | Max lowering (Rattus norvegicus [5]): inactive; MED (Rattus norvegicus [7]): inactive |
| CCCCCCCCCCCCCCC1(C(N)=O)CO1 (configuration not stated) | 10 mg/kg |  |  | Not Active | inactive | 44% |  |
| CCCCCCCCCCCCCC1(C(=O)OC)CO1 (configuration not stated) | 5 mg/kg | 1 µM | 13 µM |  |  | 37% |  |
| CCCCCCC1(C(=O)OC)CO1 (configuration not stated) | 10 mg/kg | 20 µM | 102 µM |  |  | 30% |  |
| CCCCCCCCCCCC1(C(=O)OC)CO1 (configuration not stated) | 10 mg/kg | 2.5 µM | 7 µM |  |  | 38% |  |
| CCCCCCCCCCCCCCC1(CO)CO1 (configuration not stated) |  |  |  | Not Active | inactive |  | Max lowering (Rattus norvegicus [5]): inactive; MED (Rattus norvegicus [7]): inactive |
| CCCCCCCCCCCCCCC1(CC(C(=O)OC)C(=O)OC)CO1 (configuration not stated) |  |  |  | Not Active | inactive |  | Max lowering (Rattus norvegicus [5]): inactive; MED (Rattus norvegicus [7]): inactive |
| CCCCCCCCCCCCCCC1(C(=O)OC)OC1(C)C (configuration not stated) |  |  |  | Not Active | inactive |  | Max lowering (Rattus norvegicus [5]): inactive; MED (Rattus norvegicus [7]): inactive |
| COC(=O)C1(C)CO1 (configuration not stated) |  |  |  | Not Active | inactive |  | Max lowering (Rattus norvegicus [5]): inactive; MED (Rattus norvegicus [7]): inactive |
| CCCCCCCCCCCCC1(C(=O)OC)CO1 (configuration not stated) | 5 mg/kg | 1 µM | 15 µM |  |  | 32% |  |
| CCCCCCCCCCCCCCC1(C(=O)OCCCC)CO1 (configuration not stated) | 1.5 mg/kg | 10 µM | 47 µM |  |  | 40% |  |
| CCCCCCCCCCCCCCC1(C(=O)[O-])CO1.[Na+] (configuration not stated) | 2.5 mg/kg |  |  |  |  |  | Max lowering (Rattus norvegicus [10]): 38%; MEC (Rattus norvegicus [3]): 0.2 µM; IC50 (Rattus norvegicus [4]): 1 µM |
| CCCCCCCCCCCCCCC1(C(=O)NCCO)CO1 (configuration not stated) | 100 mg/kg |  |  | Not Active | inactive | 33% |  |
| CCCCCCCCCCCCCCC1(C(=O)N(C)C)CO1 (configuration not stated) | 25 mg/kg |  |  | Not Active | inactive | 19% |  |
| COC(=O)C1(CCCCCCCCCCc2ccccc2)CO1 (configuration not stated) | 10 mg/kg |  |  |  |  |  | Max lowering (Rattus norvegicus [1]): 36% |
| CCCCCCCCCCCCCCCCCCC1(C(=O)OC)CO1 (configuration not stated) | 10 mg/kg |  |  |  | inactive | 25% |  |
| CCCCCCCCCCCCCCCCCCCCCCC1(C(=O)OC)CO1 (configuration not stated) | 10 mg/kg |  |  | Not Active | inactive | 17% |  |
| CCCCCCCCCCCCCCCCC1(C(=O)OC)CO1 (configuration not stated) | 25 mg/kg | 10 µM | 100 µM |  |  | 16% |  |
| CCCCCCCCCCC1(C(=O)OC)CO1 (configuration not stated) | 10 mg/kg | 0.5 µM | 5 µM |  |  |  | Max lowering (Rattus norvegicus [11]): 32% |
| CCCCCCCCCCCCCCC1(C(=O)OC)OC1C (configuration not stated) |  |  |  | Not Active | inactive |  | Max lowering (Rattus norvegicus [5]): inactive; MED (Rattus norvegicus [7]): inactive |
| CCCCCCCCCCCCCCC1(C(=O)O)CO1 (configuration not stated) [PALMOXIRATE] | 5 mg/kg | 0.1 µM |  |  |  | 53% |  |
| CCCCCCCCCCCCCCC1(CCC(=O)OC)CO1 (configuration not stated) |  |  |  | Not Active | inactive |  | Max lowering (Rattus norvegicus [5]): inactive; MED (Rattus norvegicus [7]): inactive |
| CCCCCCCCCCCCCCC1(C(=O)OC)CO1 (configuration not stated) [METHYL PALMOXIRATE] | 4 mg/kg | 0.1 µM | 2 µM |  |  |  | Max lowering (Rattus norvegicus [12]): 45% |
